In the library only some 4.1% were active in any assay of this set; here they are far more common.
hERG rescue – compounds protecting human hERG from proarrhythmic drug block | CHO-hERG, FluxOR thallium flux, dofetilide IC70 present | activation (rescue from dofetilide block), less the hit threshold, % at 10 µM | 310,000 tested, 0.51% active | AID 1511;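 active = activation above the mean of controls blocked by dofetilide plus 5 SD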;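 note: thallium influx through hERG after potassium depolarization seen as dye fluorescence rise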
KCNQ1 block – human KCNQ1 channel inhibition | B-score at 10 µM | P51787 | AID 2642 | CHO-K1 KCNQ1, FluxOR thallium flux fluorescence; stronger effect = higher value | 310,000 tested, 1.3% active;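 active = compounds whose thallium flux B-score, printed positive for inhibition, exceeds three library SD while starting fluorescence stays within three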;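 note: channel opened by potassium depolarization with thallium stimulus after 20 min compound exposure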
Target sequence (P51787 whole entry, looked up): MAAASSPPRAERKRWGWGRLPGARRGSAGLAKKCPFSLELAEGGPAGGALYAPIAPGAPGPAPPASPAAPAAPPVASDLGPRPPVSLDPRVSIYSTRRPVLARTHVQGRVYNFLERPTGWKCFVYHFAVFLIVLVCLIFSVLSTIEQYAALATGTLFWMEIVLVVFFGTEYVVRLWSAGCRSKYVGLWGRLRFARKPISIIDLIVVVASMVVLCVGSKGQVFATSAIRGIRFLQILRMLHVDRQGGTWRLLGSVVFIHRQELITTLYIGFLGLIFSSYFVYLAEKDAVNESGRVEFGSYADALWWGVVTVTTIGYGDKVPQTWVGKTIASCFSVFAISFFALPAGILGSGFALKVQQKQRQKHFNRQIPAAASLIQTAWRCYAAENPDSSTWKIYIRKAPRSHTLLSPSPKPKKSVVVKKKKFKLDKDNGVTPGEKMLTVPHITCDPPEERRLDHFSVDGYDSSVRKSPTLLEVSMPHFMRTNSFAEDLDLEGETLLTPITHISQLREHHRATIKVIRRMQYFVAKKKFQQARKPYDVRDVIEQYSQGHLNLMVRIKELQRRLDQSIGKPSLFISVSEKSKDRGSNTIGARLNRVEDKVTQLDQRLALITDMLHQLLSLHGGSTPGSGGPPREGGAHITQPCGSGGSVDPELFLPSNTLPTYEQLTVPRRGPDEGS
Cl transport mod – modulates chloride dependent transport by human KCC2; Q9H2X9; KCC2 cells, thallium flux FluoZin-2 fluorescence; B-score of Tl+ flux slope (higher = more flux/activation; lower = inhibition) at 10 µM; 190,000 tested, 2.2% active; AID 1456;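 active = thallium flux slope and its plate-corrected score both differing from the plate sample mean at a set confidence after two filtering rounds, in either direction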;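 note: slope of fluorescence scaled to starting intensity during 10 to 20 s after thallium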
KCNK9 inh – human KCNK9 channel inhibition; HEK293 KCNK9, FluxOR thallium flux fluorescence; stronger effect = lower value; B-score at 10 µM; 310,000 tested, 1.2% active;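 active = ratio B-score over 3 SD below the library mean, with starting fluorescence within 5 SD of its mean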;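 note: negative B-score means less thallium flux so channel inhibition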
KCNQ1 act – potentiators or activators of human KCNQ1 potassium channel; AID 2648; P51787; CHO-K1 KCNQ1, thallium flux FluxOR fluorescence; stronger effect = higher value; B-score at 10 µM; 310,000 tested, 0.35% active;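 active = fluorescence ratio B-score, a plate-corrected score, at least three library SD, with initial intensity B-score within 5 SD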
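System: CHO-K1 cells stably expressing KCNQ1 / Medium: assay buffer for compound exposure, DMSO matched across wells / Reagent: thallium- and potassium-containing depolarizing buffer / Compound: one concentration, matched DMSO / Incubation: 20 min compound pretreatment at room temperature / Measured by: kinetic FluxOR fluorescence, 10 s baseline plus 110 s post-stimulus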
KCNK3 block – human KCNK3 channel inhibition, primary screen. O14649. CHO-KCNK3 thallium flux, FluxOR fluorescence; stronger effect = lower value. B-score at 10 µM. 340,000 tested, 0.84% active. AID 602410;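 active = B-score under library mean minus 4 SD, starting fluorescence ratio at most library mean plus 5 SD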;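 note: more negative B-score means stronger inhibition of thallium flux through KCNK3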
KCC2 secondary – confirmation of human KCC2 transport modulators; shares compounds with Cl transport mod; HEK293-KCC2, thallium flux, FluoZin2 fluorescence; stronger effect = higher value; normalised thallium flux (F/F0 slope) at 10 µM; 3,700 tested, 15% active; AID 1713;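 active = thallium flux slope above the same plate's solvent-only control mean plus 3 SD; inconclusive = the two replicate wells disagree; inactive = no significant difference from solvent-only control wells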
KCC2 bumet counter – thallium flux despite bumetanide block in KCC2 cells, secondary assay 3 | HEK293-KCC2 + bumetanide/ouabain, thallium flux FluoZin2; stronger effect = higher value | AID 1714 | 3,700 tested, 49% active | normalized thallium flux at 10 µM | shares compounds with Cl transport mod;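 active = thallium entry rate above the same plate's blocked-transporter control wells by more than 3 SD; inconclusive = the two repeat wells disagree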;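 note: raw slope of fluorescence over initial fluorescence between 10 and 20 s after thallium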
KCC2 sec2 – KCC2 (human) modulation, second secondary assay; shares compounds with Cl transport mod; HEK293-KCC2, thallium flux FluoZin2 fluorescence; actives lie on both sides; F/F0 rise rate, 10–20 s post-thallium; normalized thallium flux at 10 µM; 3,700 tested, 23% active;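 active = thallium flux slope more than 3 SD above or below the plate's solvent-only control mean, mostly below; inconclusive = the two repeat wells disagreed; inactive = no significant shift from solvent-only controls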
HEK293 Tl flux – parental HEK flux effect, counter-screen; thallium flux rate (normalised fluorescence) at 10 µM; shares compounds with Cl transport mod; HEK293 parental cells, thallium flux FluoZin2, ouabain; baseline-ratio fluorescence slope, 10–20 s after thallium; 3,700 tested, 46% active;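 active = thallium flux rate significantly above the same plate's solvent-only control wells, beyond their mean plus 3 SD; inconclusive = the two replicate wells gave conflicting results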
KCC2 ouabain – modulates human KCC2 on retest with ouabain; shares compounds with Cl transport mod; HEK293-KCC2, thallium flux FluoZin2 fluorescence; bidirectional: low = inhibitor, high = activator; raw Tl+ flux slope (below DMSO = inhibition, above = activation) at 10 µM; 3,700 tested, 48% active; AID 1717;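 active = thallium flux slope beyond 3 SD from same-plate DMSO control mean in most replicates, usually higher, sometimes lower; inconclusive = repeat tests gave conflicting results; inactive = no significant difference from controls in most replicates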;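 note: slope of initial-normalized fluorescence between seconds 10 and 20 after thallium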
HEK counter2 – counter-screen for KCC2 modulators: effect in parental HEK293 cells; shares compounds with Cl transport mod; thallium flux FluoZin-2 fluorescence slope; thallium flux slope at 10 µM; 3,700 tested, 33% active; AID 1718;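 active = thallium flux slope above the same plate's solvent-control mean plus 3 SD in both duplicate wells; inconclusive = duplicate wells that disagreed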;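 note: run without ouabain in cells lacking the KCC2 cotransporter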
Hits are given with their value; . = inactive; ? = inconclusive; / = no result shown.

SMILES	hERG rescue	KCNQ1 block	Cl transport mod	KCNK9 inh	KCNQ1 act	KCNK3 block	KCC2 secondary	KCC2 bumet counter	KCC2 sec2	HEK293 Tl flux	KCC2 ouabain	HEK counter2
S=c1nc(-c2ccccc2)oc2c1CCCC2	.	.	5.3	.	.	.	.	0.0446	.	0.0122	?	0.0128
Cc1ccc(/C=C2/Sc3ccccc3N(CC(=O)NCCCOC(C)C)C2=O)cc1	.	.	-3.3	.	.	.	.	.	?	.	0.014	.
O=C(OCC(=O)N(CCc1ccccc1)Cc1ccccc1)c1cccc(O)c1	.	.	/	.	.	.	/	/	/	/	/	/
COc1ccc(C(=O)NC(=S)NNC(=O)c2ccc3ccccc3n2)cc1	.	.	57	.	.	.	?	0.072	?	0.067	0.063	0.042
C=CCNC(=O)c1cn(CC)c2cc(N3CCN(C(=O)c4ccco4)CC3)c(F)cc2c1=O	.	.	/	.	.	.	/	/	/	/	/	/
CCOC(=O)C1(Cc2cccc(OC)c2)CCN(Cc2cccc3c2OCO3)CC1	.	.	.	.	.	.	/	/	/	/	/	/
Nc1cc(N)nc(SCCN2CCCCC2)n1	.	.	.	.	.	.	/	/	/	/	/	/
CN1c2ccccc2C(O)=C(C(=S)Nc2ccc(Cl)cc2)S1(=O)=O	.	.	/	.	.	.	.	0.021	.	0.017	?	0.021
CCCCC(=O)Nc1ccc(NC(=S)NC(=O)c2ccco2)cc1OC	.	.	13	.	.	.	0.022	0.047	?	0.02	0.026	0.022
CCOc1cc(N(CC)CC)ccc1/C=C(/C#N)c1nc2ccccc2[nH]1	.	.	/	.	.	.	0.00771	-0.0033	.	?	0.00806	.
COc1ccc(OC)c(NC(=O)C(=O)NNC(=O)c2cccs2)c1	5.5	.	9.9	.	.	.	0.015	0.063	.	0.022	0.04	0.015
O=C(O)c1c(NC(=O)N(CCO)Cc2ccccc2)sc2c1CCCC2	.	.	/	.	.	.	/	/	/	/	/	/
CCCCN1C[C@H](Cc2ccccc2)[C@@H](CC(=O)Nc2ccccc2)C1=O	.	.	/	.	.	.	/	/	/	/	/	/
CCOC(=O)N1CCN(C(=O)CSc2ccc(-c3ccccc3)nn2)CC1	.	.	-4.2	.	.	.	.	?	0.028	.	0.014	.
CCn1c(=O)n(CC)c2cc(S(=O)(=O)N3CCC(c4ccccc4)CC3)ccc21	.	.	/	.	.	.	.	.	0.025	.	0.017	.
COC(=O)CNC(=O)CSc1nc2sc(-c3ccccc3)cc2c(=O)n1-c1ccccc1	.	.	/	.	.	.	/	/	/	/	/	/
CC(=O)c1ccc(NC(=S)NCCc2cccc(Cl)c2)cc1	.	.	.	.	.	.	/	/	/	/	/	/
CN(C)S(=O)(=O)c1ccc(Cl)c(C(=O)Nc2nc3ccccc3[nH]2)c1	.	.	/	.	.	.	.	.	0.022	.	0.0133	.
FC(F)(F)c1nc2ccccc2nc1N/N=C\c1ccccc1	.	.	/	.	.	.	.	0.0059	.	.	.	.
Cc1nc(SCC(=O)N2CCN(C(=O)c3ccco3)CC2)c2c(C)c(C)sc2n1	.	.	.	.	.	.	/	/	/	/	/	/
COc1cc(NC(=S)NC(=O)c2ccco2)ccc1NC(=O)C(C)C	.	.	5.2	.	.	.	.	0.012	.	0.012	?	.

Assay outcomes as filed in PubChem BioAssay.
